Experimental data: ChEMBL document CHEMBL4118275, “Synthesis of coumarin derivatives and their cytoprotective effects on t-BHP-induced oxidative damage in HepG2 cells” (Bioorg Med Chem Lett, 2018)
pEC50: −log10 of the molar value. Active and inactive are the calls of the source. No cut-off for these calls is given here.

How the values were obtained:
HepG2 [1] = assay: Cytotoxicity against human HepG2 cells at 10 uM; format: cell-based; details: hepg2, 10 µM
HepG2 [2] = assay: Cytoprotective activity against 100 uM t-BHP-induced oxidative stress in human HepG2 cells assessed as cell viability preincubated for 1 hr followed by t-BHP addition measured after 3 hrs by CCK-8 assay (reference value: 22%); format: functional
[3] = Antioxidant activity assessed as DPPH radical scavenging activity measured after 30 mins; format: functional
In short: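 DPPH radical scavenging was measured, and activity is given as EC50 in μM.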

HepG2 [4] = assay: Cytoprotective activity against 100 uM t-BHP-induced cell damage in human HepG2 cells assessed as increase in mitochondrial membrane potential preincubated for 1 hr followed by t-BHP addition measured after 3 hrs by rhodamine 123 staining based fluorescence microscopy; format: functional
In short: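 HepG2 cells were pretreated with sample, then exposed to 100 μM t-BHP and stained with Rhodamine 123. Mitochondrial membrane potential was judged from fluorescence microscopy images against untreated control and t-BHP-only cells.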

HepG2 [5] = assay: Cytoprotective activity against 1 mM t-BHP-induced oxidative stress in human HepG2 cells assessed as cell viability preincubated for 1 hr followed by t-BHP addition measured after 3 hrs by CCK-8 assay; format: functional

pEC50 [3] | SMILES | Activity (HepG2 [1]) | Activity (HepG2 [2]) | Activity (HepG2 [4]) | Activity (HepG2 [5]) [%]
 | COc1cc(/C=C/C(=O)OC2Cc3c(ccc4ccc(=O)oc34)OC2(C)C)ccc1O (stereo not given) | Non-Toxic | inactive |  | 
 | CC(C)(OC(=O)/C=C/c1ccc(O)cc1)C1Cc2c(ccc3ccc(=O)oc23)O1 (stereo not given) | Non-Toxic | inactive |  | 
 | CC(C)(OC(=O)/C=C/c1ccc(O)cc1)C1Cc2cc3ccc(=O)oc3cc2O1 (stereo not given) | Non-Toxic | inactive |  | 
 | COc1ccc(/C=C/C(=O)OC2Cc3c(ccc4ccc(=O)oc34)OC2(C)C)cc1OC (stereo not given) | Non-Toxic | inactive |  | 
 | CC1(C)Oc2ccc3ccc(=O)oc3c2CC1O (stereo not given) [LOMATIN] | Non-Toxic | inactive |  | 
 | CC1(C)Oc2ccc3ccc(=O)oc3c2CC1OC(=O)/C=C/c1ccccc1 (stereo not given) | Non-Toxic | inactive |  | 
 | CC1(C)Oc2cc3oc(=O)ccc3cc2CC1O (stereo not given) | Non-Toxic | inactive |  | 
 | CC1(C)Oc2ccc3ccc(=O)oc3c2CC1OC(=O)/C=C/c1ccc(O)cc1 (stereo not given) | Non-Toxic | inactive |  | 
 | CC1(C)Oc2cc3oc(=O)ccc3cc2CC1OC(=O)/C=C/c1ccc(O)cc1 (stereo not given) | Non-Toxic | inactive |  | 
5.82 | COC(=O)/C=C/c1ccc(O)c(O)c1 [METHYLCAFFEATE] |  | 31% |  | 
 | CC(C)(O)C1Cc2c(ccc3ccc(=O)oc23)O1 (stereo not given) | Non-Toxic | inactive |  | 
5.51 | CC1(C)Oc2ccc3ccc(=O)oc3c2CC1OC(=O)/C=C/c1ccc(O)c(O)c1 (stereo not given) | Non-Toxic | 86% | Active | 39
 | COc1cc(/C=C/C(=O)OC2Cc3c(ccc4ccc(=O)oc34)OC2(C)C)cc(OC)c1OC (stereo not given) | Non-Toxic | inactive |  | 
 | COc1ccc(/C=C/C(=O)OC2Cc3c(ccc4ccc(=O)oc34)OC2(C)C)cc1 (stereo not given) | Non-Toxic | inactive |  | 
 | CC(C)(O)C1Cc2cc3ccc(=O)oc3cc2O1 (stereo not given) | Non-Toxic | inactive |  | 

SMILES | pEC50 [3] | Activity (HepG2 [1]) | Activity (HepG2 [2]) | Activity (HepG2 [4]) | Activity (HepG2 [5]) [%]
O=c1c(O)c(-c2ccc(O)c(O)c2)oc2cc(O)cc(O)c12 [QUERCETIN] | 6.77 |  | 62% |  | 
